In ChEMBL document CHEMBL1255424, “Antistaphylococcal activity of ACHN-490 tested alone and in combination with other agents by time-kill assay” (2010):
≈ marks a conversion by molar mass, not a printed value.

Legend:
Assay type in all cases: functional
Staphylococcus aureus [1] = assay: Antibacterial activity against vancomycin-susceptible Staphylococcus aureus after 24 hrs by modified broth macrodilution method
Method in brief: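 MICs determined in recent clinical MRSA isolates by a modified broth macrodilution method per CLSI recommendations, with 24 h incubation. Daptomycin tests used Mueller-Hinton broth supplemented with calcium. Value is the lowest inhibitory drug concentration.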

Staphylococcus aureus [2] = assay: Antibacterial activity against vancomycin-intermediate Staphylococcus aureus after 24 hrs by modified broth macrodilution method
Method in brief: (§1)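 MIC read after 24 h incubation by modified broth macrodilution, validated per CLSI recommendations, against recent clinical MRSA isolates (hospital- and community-acquired, hVISA, VISA, VRSA). Daptomycin tests ran in Mueller-Hinton broth with added calcium.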

Staphylococcus aureus [3] = assay: Antibacterial activity against vancomycin-hetero-intermediate Staphylococcus aureus after 24 hrs by modified broth macrodilution method; method in brief: as §1
Staphylococcus aureus [4] = assay: Antibacterial activity against vancomycin-resistant Staphylococcus aureus after 24 hrs by modified broth macrodilution method; method in brief: as §1
Staphylococcus aureus [5] = assay: Antibacterial activity against vancomycin-resistant Staphylococcus aureus isolate 557 after 24 hrs by modified broth macrodilution method; settings: isolate 557, 24 h; method in brief: as §1
Staphylococcus aureus [6] = assay: Antibacterial activity against vancomycin-resistant Staphylococcus aureus isolate 509 after 24 hrs by modified broth macrodilution method; settings: isolate 509, 24 h; method in brief: as §1
Staphylococcus aureus [7] = assay: Antibacterial activity against vancomycin-resistant Staphylococcus aureus isolate 1263 after 24 hrs by modified broth macrodilution method; settings: isolate 1263, 24 h; method in brief: as §1
Staphylococcus aureus [8] = assay: Antibacterial activity against vancomycin-resistant Staphylococcus aureus isolate 1264 after 24 hrs by modified broth macrodilution method; settings: isolate 1264, 24 h; method in brief: as §1
Staphylococcus aureus [9] = assay: Antibacterial activity against vancomycin-hetero-intermediate Staphylococcus aureus isolate 618 after 24 hrs by modified broth macrodilution method; settings: isolate 618, 24 h; method in brief: as §1
Staphylococcus aureus [10] = assay: Antibacterial activity against vancomycin-hetero-intermediate Staphylococcus aureus isolate 873 after 24 hrs by modified broth macrodilution method; settings: isolate 873, 24 h; method in brief: as §1
Staphylococcus aureus [11] = assay: Antibacterial activity against vancomycin-intermediate Staphylococcus aureus isolate 555 after 24 hrs by modified broth macrodilution method; settings: isolate 555, 24 h; method in brief: as §1
Staphylococcus aureus [12] = assay: Antibacterial activity against vancomycin-intermediate Staphylococcus aureus isolate 1287 after 24 hrs by modified broth macrodilution method; settings: isolate 1287, 24 h; method in brief: as §1
Staphylococcus aureus [13] = assay: Antibacterial activity against vancomycin-intermediate Staphylococcus aureus isolate 770 after 24 hrs by modified broth macrodilution method; settings: isolate 770, 24 h; method in brief: as §1
Staphylococcus aureus [14] = assay: Antibacterial activity against vancomycin-intermediate Staphylococcus aureus isolate 1008 after 24 hrs by modified broth macrodilution method; settings: isolate 1008, 24 h; method in brief: as §1
Staphylococcus aureus [15] = assay: Antibacterial activity against vancomycin-intermediate Staphylococcus aureus isolate 1009 after 24 hrs by modified broth macrodilution method; settings: isolate 1009, 24 h; method in brief: as §1
Staphylococcus aureus [16] = assay: Antibacterial activity against vancomycin-intermediate Staphylococcus aureus isolate 1010 after 24 hrs by modified broth macrodilution method; settings: isolate 1010, 24 h; method in brief: as §1
Staphylococcus aureus [17] = assay: Antibacterial activity against vancomycin-intermediate Staphylococcus aureus isolate 1011 after 24 hrs by modified broth macrodilution method; settings: isolate 1011, 24 h; method in brief: as §1
Staphylococcus aureus [18] = assay: Antibacterial activity against vancomycin-intermediate Staphylococcus aureus isolate 1012 after 24 hrs by modified broth macrodilution method; settings: isolate 1012, 24 h; method in brief: as §1
Staphylococcus aureus [19] = assay: Antibacterial activity against vancomycin-intermediate Staphylococcus aureus isolate 1013 after 24 hrs by modified broth macrodilution method; settings: isolate 1013, 24 h; method in brief: as §1
Staphylococcus aureus [20] = assay: Antibacterial activity against vancomycin-intermediate Staphylococcus aureus isolate 1014 after 24 hrs by modified broth macrodilution method; settings: isolate 1014, 24 h; method in brief: as §1
Staphylococcus aureus [21] = assay: Antibacterial activity against vancomycin-intermediate Staphylococcus aureus isolate 1015 after 24 hrs by modified broth macrodilution method; settings: isolate 1015, 24 h; method in brief: as §1
Staphylococcus aureus [22] = assay: Antibacterial activity against vancomycin-intermediate Staphylococcus aureus isolate 1016 after 24 hrs by modified broth macrodilution method; settings: isolate 1016, 24 h; method in brief: as §1
Staphylococcus aureus [23] = assay: Antibacterial activity against vancomycin-intermediate Staphylococcus aureus isolate 1017 after 24 hrs by modified broth macrodilution method; settings: isolate 1017, 24 h; method in brief: as §1
Staphylococcus aureus [24] = assay: Antibacterial activity against vancomycin-intermediate Staphylococcus aureus isolate 511 after 24 hrs by modified broth macrodilution method; settings: isolate 511, 24 h; method in brief: as §1
Staphylococcus aureus [25] = assay: Antibacterial activity against vancomycin-intermediate Staphylococcus aureus isolate 1003 after 24 hrs by modified broth macrodilution method; settings: isolate 1003, 24 h; method in brief: as §1
Staphylococcus aureus [26] = assay: Antibacterial activity against vancomycin-intermediate Staphylococcus aureus isolate 1004 after 24 hrs by modified broth macrodilution method; settings: isolate 1004, 24 h; method in brief: as §1
Staphylococcus aureus [27] = assay: Antibacterial activity against vancomycin-intermediate Staphylococcus aureus isolate 1005 after 24 hrs by modified broth macrodilution method; settings: isolate 1005, 24 h; method in brief: as §1
Staphylococcus aureus [28] = assay: Antibacterial activity against vancomycin-intermediate Staphylococcus aureus isolate 1006 after 24 hrs by modified broth macrodilution method; settings: isolate 1006, 24 h; method in brief: as §1
Staphylococcus aureus [29] = assay: Antibacterial activity against vancomycin-intermediate Staphylococcus aureus isolate 1984 after 24 hrs by modified broth macrodilution method; settings: isolate 1984, 24 h; method in brief: as §1
Staphylococcus aureus [30] = assay: Antibacterial activity against vancomycin-intermediate Staphylococcus aureus isolate 1007 after 24 hrs by modified broth macrodilution method; settings: isolate 1007, 24 h; method in brief: as §1
Staphylococcus aureus [31] = assay: Antibacterial activity against methicillin-resistant Staphylococcus aureus isolate 2003 after 24 hrs by modified broth macrodilution method; settings: isolate 2003, 24 h; method in brief: as §1
Staphylococcus aureus [32] = assay: Antibacterial activity against hospital-acquired methicillin-resistant Staphylococcus aureus isolate 1743 after 24 hrs by modified broth macrodilution method; settings: isolate 1743, 24 h; method in brief: as §1
Staphylococcus aureus [33] = assay: Antibacterial activity against hospital-acquired methicillin-resistant Staphylococcus aureus isolate 1751 after 24 hrs by modified broth macrodilution method; settings: isolate 1751, 24 h; method in brief: as §1
Staphylococcus aureus [34] = assay: Antibacterial activity against hospital-acquired methicillin-resistant Staphylococcus aureus isolate 1766 after 24 hrs by modified broth macrodilution method; settings: isolate 1766, 24 h; method in brief: as §1
Staphylococcus aureus [35] = assay: Antibacterial activity against hospital-acquired methicillin-resistant Staphylococcus aureus isolate 1776 after 24 hrs by modified broth macrodilution method; settings: isolate 1776, 24 h; method in brief: as §1
Staphylococcus aureus [36] = assay: Antibacterial activity against hospital-acquired methicillin-resistant Staphylococcus aureus isolate 1806 after 24 hrs by modified broth macrodilution method; settings: isolate 1806, 24 h; method in brief: as §1
Staphylococcus aureus [37] = assay: Antibacterial activity against hospital-acquired methicillin-resistant Staphylococcus aureus isolate 1808 after 24 hrs by modified broth macrodilution method; settings: isolate 1808, 24 h; method in brief: as §1
Staphylococcus aureus [38] = assay: Antibacterial activity against hospital-acquired methicillin-resistant Staphylococcus aureus isolate 1838 after 24 hrs by modified broth macrodilution method; settings: isolate 1838, 24 h; method in brief: as §1
Staphylococcus aureus [39] = assay: Antibacterial activity against hospital-acquired methicillin-resistant Staphylococcus aureus isolate 1851 after 24 hrs by modified broth macrodilution method; settings: isolate 1851, 24 h; method in brief: as §1
Staphylococcus aureus [40] = assay: Antibacterial activity against hospital-acquired methicillin-resistant Staphylococcus aureus isolate 1867 after 24 hrs by modified broth macrodilution method; settings: isolate 1867, 24 h; method in brief: as §1
Staphylococcus aureus [41] = assay: Antibacterial activity against community-acquired methicillin-resistant panton-valentine leukocidin-positive Staphylococcus aureus isolate 1468 after 24 hrs by modified broth macrodilution method; settings: isolate 1468, 24 h; method in brief: as §1
Staphylococcus aureus [42] = assay: Antibacterial activity against community-acquired methicillin-resistant panton-valentine leukocidin-positive Staphylococcus aureus isolate 1469 after 24 hrs by modified broth macrodilution method; settings: isolate 1469, 24 h; method in brief: as §1
Staphylococcus aureus [43] = assay: Antibacterial activity against community-acquired methicillin-resistant panton-valentine leukocidin-positive Staphylococcus aureus isolate 815 after 24 hrs by modified broth macrodilution method; settings: isolate 815, 24 h; method in brief: as §1
Staphylococcus aureus [44] = assay: Antibacterial activity against community-acquired methicillin-resistant panton-valentine leukocidin-positive Staphylococcus aureus isolate 950 after 24 hrs by modified broth macrodilution method; settings: isolate 950, 24 h; method in brief: as §1
Staphylococcus aureus [45] = assay: Antibacterial activity against community-acquired methicillin-resistant panton-valentine leukocidin-positive Staphylococcus aureus isolate 1471 after 24 hrs by modified broth macrodilution method; settings: isolate 1471, 24 h; method in brief: as §1
Staphylococcus aureus [46] = assay: Antibacterial activity against community-acquired methicillin-resistant panton-valentine leukocidin-positive Staphylococcus aureus isolate 1472 after 24 hrs by modified broth macrodilution method; settings: isolate 1472, 24 h; method in brief: as §1
Staphylococcus aureus [47] = assay: Antibacterial activity against community-acquired methicillin-resistant panton-valentine leukocidin-positive Staphylococcus aureus isolate 593 after 24 hrs by modified broth macrodilution method; settings: isolate 593, 24 h; method in brief: as §1
Staphylococcus aureus [48] = assay: Antibacterial activity against community-acquired methicillin-resistant panton-valentine leukocidin-positive Staphylococcus aureus isolate 693 after 24 hrs by modified broth macrodilution method; settings: isolate 693, 24 h; method in brief: as §1
Staphylococcus aureus [49] = assay: Antibacterial activity against community-acquired methicillin-resistant panton-valentine leukocidin-positive Staphylococcus aureus isolate 813 after 24 hrs by modified broth macrodilution method; settings: isolate 813, 24 h; method in brief: as §1
Staphylococcus aureus [50] = assay: Antibacterial activity against community-acquired methicillin-resistant panton-valentine leukocidin-negative Staphylococcus aureus isolate 1470 after 24 hrs by modified broth macrodilution method; settings: isolate 1470, 24 h; method in brief: as §1
Staphylococcus aureus [51] = assay: Antibacterial activity against vancomycin-resistant Staphylococcus aureus isolate 510 after 24 hrs by modified broth macrodilution method; settings: isolate 510, 24 h; method in brief: as §1

CN[C@@H]1[C@@H](O)[C@@](C)(O[C@@H]2[C@@H](O)[C@H](O[C@H]3OC(CNCCO)=CC[C@H]3N)[C@@H](N)C[C@H]2NC(=O)[C@H](O)CCN)OC[C@]1(C)O
MIC (Staphylococcus aureus [1]): 2 µg/mL (≈ 3.3 µM)
MIC (Staphylococcus aureus [2]): 1 µg/mL (≈ 1.65 µM)
MIC (Staphylococcus aureus [3]): 1 µg/mL (≈ 1.65 µM)
MIC (Staphylococcus aureus [4]): 0.5 µg/mL (≈ 0.824 µM)
MIC (Staphylococcus aureus [5]): 0.5 µg/mL (≈ 0.824 µM)
MIC (Staphylococcus aureus [6]): 1 µg/mL (≈ 1.65 µM)
MIC (Staphylococcus aureus [7]): 2 µg/mL (≈ 3.3 µM)
MIC (Staphylococcus aureus [8]): 1 µg/mL (≈ 1.65 µM)
MIC (Staphylococcus aureus [9]): 1 µg/mL (≈ 1.65 µM)
MIC (Staphylococcus aureus [10]): 1 µg/mL (≈ 1.65 µM)
MIC (Staphylococcus aureus [11]): 4 µg/mL (≈ 6.59 µM)
MIC (Staphylococcus aureus [12]): 4 µg/mL (≈ 6.59 µM)
MIC (Staphylococcus aureus [13]): 2 µg/mL (≈ 3.3 µM)
MIC (Staphylococcus aureus [14]): 2 µg/mL (≈ 3.3 µM)
MIC (Staphylococcus aureus [15]): 2 µg/mL (≈ 3.3 µM)
MIC (Staphylococcus aureus [16]): 1 µg/mL (≈ 1.65 µM)
MIC (Staphylococcus aureus [17]): 2 µg/mL (≈ 3.3 µM)
MIC (Staphylococcus aureus [18]): 2 µg/mL (≈ 3.3 µM)
MIC (Staphylococcus aureus [19]): 2 µg/mL (≈ 3.3 µM)
MIC (Staphylococcus aureus [20]): 2 µg/mL (≈ 3.3 µM)
MIC (Staphylococcus aureus [21]): 4 µg/mL (≈ 6.59 µM)
MIC (Staphylococcus aureus [22]): 2 µg/mL (≈ 3.3 µM)
MIC (Staphylococcus aureus [23]): 2 µg/mL (≈ 3.3 µM)
MIC (Staphylococcus aureus [24]): 2 µg/mL (≈ 3.3 µM)
MIC (Staphylococcus aureus [25]): 1 µg/mL (≈ 1.65 µM)
MIC (Staphylococcus aureus [26]): 4 µg/mL (≈ 6.59 µM)
MIC (Staphylococcus aureus [27]): 2 µg/mL (≈ 3.3 µM)
MIC (Staphylococcus aureus [28]): 4 µg/mL (≈ 6.59 µM)
MIC (Staphylococcus aureus [29]): 4 µg/mL (≈ 6.59 µM)
MIC (Staphylococcus aureus [30]): 1 µg/mL (≈ 1.65 µM)
MIC (Staphylococcus aureus [31]): 8 µg/mL (≈ 13.2 µM)
MIC (Staphylococcus aureus [32]): 2 µg/mL (≈ 3.3 µM)
MIC (Staphylococcus aureus [33]): 2 µg/mL (≈ 3.3 µM)
MIC (Staphylococcus aureus [34]): 2 µg/mL (≈ 3.3 µM)
MIC (Staphylococcus aureus [35]): 4 µg/mL (≈ 6.59 µM)
MIC (Staphylococcus aureus [36]): 2 µg/mL (≈ 3.3 µM)
MIC (Staphylococcus aureus [37]): 2 µg/mL (≈ 3.3 µM)
MIC (Staphylococcus aureus [38]): 2 µg/mL (≈ 3.3 µM)
MIC (Staphylococcus aureus [39]): 4 µg/mL (≈ 6.59 µM)
MIC (Staphylococcus aureus [40]): 4 µg/mL (≈ 6.59 µM)
MIC (Staphylococcus aureus [41]): 4 µg/mL (≈ 6.59 µM)
MIC (Staphylococcus aureus [42]): 4 µg/mL (≈ 6.59 µM)
MIC (Staphylococcus aureus [43]): 4 µg/mL (≈ 6.59 µM)
MIC (Staphylococcus aureus [44]): 4 µg/mL (≈ 6.59 µM)
MIC (Staphylococcus aureus [45]): 4 µg/mL (≈ 6.59 µM)
MIC (Staphylococcus aureus [46]): 2 µg/mL (≈ 3.3 µM)
MIC (Staphylococcus aureus [47]): 4 µg/mL (≈ 6.59 µM)
MIC (Staphylococcus aureus [48]): 2 µg/mL (≈ 3.3 µM)
MIC (Staphylococcus aureus [49]): 4 µg/mL (≈ 6.59 µM)
MIC (Staphylococcus aureus [50]): 2 µg/mL (≈ 3.3 µM)
MIC (Staphylococcus aureus [51]): 1 µg/mL (≈ 1.65 µM)
